Experimental data of several laboratories.
Each line is one published result; the experiments were not run side by side.
Cell line: MDA-MB-435
Observed: cell growth or viability

With `COc1ccc(C(=O)/C=C/c2cccc3ccccc23)cc1S(N)(=O)=O` the inhibition was 95% (SRB; 10 µM).
With `CCOC(=O)c1[nH]c(Br)c(-c2ccc(Cl)cc2)c1Br` the IC50 was 0.919 µM (SRB).
`COc1ccc(N(C)c2ncnc3c2CCC3)cc1` has an IC50 of 0.0504 µM (SRB).
`COc1ccc(-c2ccc(-c3ccc(C(=N)N)nc3)s2)cc1` has a GI50 of 1.73 µM (SRB).
The IC50 of `CCOC(=O)c1[nH]c(Br)c(-c2ccc(Cl)c(Cl)c2)c1Br` is reported as 0.806 µM (SRB).
For `COc1ccc(C(=O)/C=C/c2cccnc2)cc1S(N)(=O)=O`, the inhibition was 26% (SRB; 10 µM).
`CCOC(=O)c1[nH]c(Br)c(-c2cccc(OC)c2)c1Br` has an IC50 of 0.633 µM (SRB).
The IC50 of `CC(C)C[C@H](NC(=O)[C@H](Cc1ccccc1)NC(=O)c1cnccn1)B(O)O` is reported as 0.008 µM (ATP luminescence).
With `COc1ccc(C(=O)/C=C/c2ccc(Cl)c(Cl)c2)cc1S(N)(=O)=O` the GI50 was 2.4 µM (SRB; 48 h).
For `CCOC(=O)c1[nH]c(Br)c(-c2ccc(Br)cc2)c1Br`, the IC50 was 0.312 µM (SRB).
`COc1ccc(-c2ccc(-c3ccc(C(=N)N)nc3)s2)cc1Cl` gave a GI50 of 1.73 µM (SRB).
`O=C1CCC2(Oc3cccc4cccc(c34)O2)c2c(O)ccc(O)c21` gave an IC50 of greater than 25 µM (resazurin; 72 h).
`O=C1NCCc2[nH]c(-c3ccncc3)cc21` has an IC50 of greater than 10 µM.
With `COc1ccccc1/C=C/C(=O)c1ccc(OC)c(S(N)(=O)=O)c1` the inhibition was 73% (SRB; 10 µM).
